Source: PubChem BioAssay
Only some compounds are listed: those with a hit (about 0.77% of all), similar ones and a draw of the others.
hIAP inh – human IAP inhibitors, primary screen, biochemical, luminescence, uHTS. Intestinal-type alkaline phosphatase (Homo sapiens), P09923. purified IAP, CDP-Star luminescence, 30 min. inhibition, % at 10 µM. 330,000 tested, 0.12% active;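 active means inhibition reaching a set limit with compound at 10 µM in the primary screen, cut at about 35% in these data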;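 further: plate controls were DMSO wells with enzyme for no effect and no-enzyme buffer wells for full effect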
Target sequence (P09923 whole entry, looked up): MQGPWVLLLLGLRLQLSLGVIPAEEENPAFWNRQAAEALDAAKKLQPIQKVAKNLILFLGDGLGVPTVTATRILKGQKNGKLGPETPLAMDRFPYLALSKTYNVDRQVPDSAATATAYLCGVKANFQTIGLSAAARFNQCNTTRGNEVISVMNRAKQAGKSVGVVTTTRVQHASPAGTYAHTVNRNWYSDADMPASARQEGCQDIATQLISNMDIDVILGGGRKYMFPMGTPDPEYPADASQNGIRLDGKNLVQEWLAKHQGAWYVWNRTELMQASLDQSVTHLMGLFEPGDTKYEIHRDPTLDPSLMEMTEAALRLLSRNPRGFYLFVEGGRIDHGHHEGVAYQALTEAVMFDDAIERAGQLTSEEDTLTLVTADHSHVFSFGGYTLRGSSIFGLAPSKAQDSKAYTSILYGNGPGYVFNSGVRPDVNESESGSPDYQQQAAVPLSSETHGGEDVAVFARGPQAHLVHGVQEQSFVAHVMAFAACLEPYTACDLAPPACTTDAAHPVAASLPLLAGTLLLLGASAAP
bIAP activator – bovine intestinal alkaline phosphatase activators, primary screen, biochemical, bovine IAP, CDP-star luminescence. alkaline phosphatase, intestinal [Bos taurus]. purified bovine IAP, 30 min; stronger effect = higher value; fold of DMSO-control signal, blank-subtracted. activation factor at 20 µM. 200,000 tested, 0.17% active. AID 1016, 2008;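 active means activation factor of 2 or more at 20 µM, a signal rise over negative controls twice the positive control's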
mIAP inh – inhibitors of mouse IAP, primary screen, biochemical, luminescence, uHTS; intestinal alkaline phosphatase [Mus musculus]; purified mouse IAP, CDP-Star luminescence, 30 min; inhibition, % at 10 µM; 330,000 tested, 0.2% active; AID 2806, 2010;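 active means inhibition of at least 40% at 10 µM in the primary screen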;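 further: plate controls were DMSO with enzyme for no effect and no enzyme wells for full effect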
bIAP inh – bovine intestinal alkaline phosphatase inhibitors, primary screen, selectivity assay for TNAP inhibitor project, biochemical, bovine IAP, CDP-star luminescence; 190,000 tested, under 10 active; alkaline phosphatase, intestinal [Bos taurus]; purified bovine IAP, 30 min; inhibition, % at 20 µM; AID 1019, 2008;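 active means over 50% inhibition of intestinal alkaline phosphatase at 20 µM in the single-dose screen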
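Incubation: 30 min reaction at room temperature / Material: purified bovine intestinal alkaline phosphatase (IAP) enzyme / Input: enzyme at 1/65,000,000 dilution / Dosing: 20 µM single dose / Signal: CDP-star luminescence signal / Reagent: CDP-star chemiluminescent phosphatase substrate, 30 µM final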
mIAP activ – activators of mouse IAP, primary screen, biochemical, luminescence, uHTS. intestinal alkaline phosphatase [Mus musculus]. muIAP, CDP-Star luminescence, 30 min; stronger effect = higher value; 1 = vehicle-only enzyme signal, 0 = enzyme-free wells. 330,000 tested, 0.24% active. activation factor at 10 µM;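 active means activation factor of at least 2 at 20 µM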
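Assay system: mouse IAP enzyme; reagent: chemiluminescent substrate CDP-Star; dosing: test compounds delivered from DMSO solution; schedule: 30 min at room temperature; measured by: luminescence from enzymatic CDP-Star hydrolysis; controls: DMSO-only wells and no-enzyme negative control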
hIAP act – human IAP activators, primary screen, biochemical, luminescence, uHTS; 330,000 tested, 0.16% active; purified human IAP, CDP-Star luminescence, 30 min; stronger effect = higher value; 1 = vehicle-only enzyme, 0 = enzyme-free background; activation factor at 10 µM;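 active means activation factor of the enzyme at least 2-fold when tested at 20 µM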
* = called active by the depositor.

CC(NC(=O)Nc1ccccc1)C(c1cccs1)N1CCOCC1 (stereo not drawn) was read as hIAP inh 3.4, bIAP activator 1, mIAP inh -2.5, bIAP inh 3.5, mIAP activ 1.02 and hIAP act 0.966.
`CN(CC(=O)Nc1ccc(SC(F)F)cc1)C1CCCCC1` gave hIAP inh -3.2, bIAP activator 0.8, mIAP inh -20.1, bIAP inh 17.2, mIAP activ 1.2 and hIAP act 1.03.
CCn1nc(NS(=O)(=O)c2ccccc2)c2cc3cc(C)ccc3nc21 was read as hIAP inh -8.7, mIAP inh 5.2, mIAP activ 0.948 and hIAP act 1.09.
For COc1cc(NC(=O)COC(C)=O)cc(OC)c1OC the results were hIAP inh 0.9, bIAP activator 1.1, mIAP inh 8.2, bIAP inh -9.7, mIAP activ 0.918 and hIAP act 0.991.
`CCC(C(=O)NC1CCCC1)N(Cc1cccs1)C(=O)Cn1nnc(-c2ccc(OC)c(OC)c2)n1` (stereo not drawn) gave hIAP inh -29.1, bIAP activator 0.9, mIAP inh -109.1, bIAP inh 6.5, mIAP activ 2.09* and hIAP act 1.29.
`c1ccc(-c2c(-c3ccccc3)n(Cc3ccco3)c3ncnc(NCCCn4ccnc4)c23)cc1` gave hIAP inh 2.6, bIAP activator 49.1*, mIAP inh -7.2, bIAP inh inactive, mIAP activ 1.07 and hIAP act 0.974.
Screening CCCOC(=O)c1ccc(NC(=O)Oc2ccccc2)cc1 returned hIAP inh 14.7, bIAP activator 2.6*, mIAP inh -3.9, bIAP inh -157.4, mIAP activ 1.04 and hIAP act 0.853.
Cc1ccc(NC(=O)CSc2nc3ccccc3c(=O)n2CCCN2CCCCC2)cc1C was read as hIAP inh -12.6, bIAP activator 2.4*, mIAP inh -15.8, bIAP inh -141.3, mIAP activ 1.16 and hIAP act 1.13.
For CC1CN(S(=O)(=O)c2cc(C(=O)N3CCCCC3C)ccc2Cl)CC(C)O1 (stereo not drawn) the results were hIAP inh -13.5, mIAP inh -22.0, mIAP activ 1.22 and hIAP act 1.14.
`Cn1c(=O)c2c(nc(N/N=C/c3ccco3)n2C)n(C)c1=O` gave hIAP inh -35.3, bIAP activator 2.1*, mIAP inh 5.5, bIAP inh -108.5, mIAP activ 0.945 and hIAP act 1.35.
COc1ccc(CCNC(=O)CSc2cn(Cc3cccc(C)c3)c3ccccc23)cc1OC was read as hIAP inh 7.2, bIAP activator 0.9, mIAP inh -124.8, bIAP inh 13.2, mIAP activ 2.25* and hIAP act 0.928.
O=C(Nc1cccc(-c2nc3ccccc3o2)c1)c1ccc(N2C(=O)C3C4C=CC(C4)C3C2=O)cc1 (stereo not drawn) was read as hIAP inh -5.7, bIAP activator 1, mIAP inh 0.8, bIAP inh 0.0, mIAP activ 0.992 and hIAP act 1.06.
CN1CCN(c2ccccc2NC(=O)c2sc3ccccc3c2Cl)CC1 was read as hIAP inh 17.4, bIAP activator 1, mIAP inh 9.9, bIAP inh 4.1, mIAP activ 0.901 and hIAP act 0.826.
For CCOC(=O)CSc1c(-c2ccc(Cl)cc2)[nH]c2ccccc12 the results were hIAP inh -3.7, bIAP activator 0.9, mIAP inh 3.0, bIAP inh 8.3, mIAP activ 0.97 and hIAP act 1.04.
For COc1ccc(S(=O)(=O)/N=C2/NC(=O)/C(=C/c3ccco3)S2)cc1 the results were hIAP inh -8.0, bIAP activator 1.1, mIAP inh 57.2*, bIAP inh -5.1, mIAP activ 0.428 and hIAP act 1.08.
`O=C(NCCc1ccccc1)c1n[nH]c2ccccc12` gave hIAP inh 19.3, bIAP activator 2*, mIAP inh -2.4, bIAP inh -96.0, mIAP activ 1.02 and hIAP act 0.807.
O=C(Nc1ccccc1F)N1CCC(NC(=O)C23CC4CC(CC(C4)C2)C3)CC1 was read as hIAP inh 16.1, mIAP inh -18.9, mIAP activ 1.19 and hIAP act 0.839.
For C=CCN1C(=O)/C(=C/c2ccc(-c3ccc(F)cc3)o2)SC1=S the results were hIAP inh 36.7*, mIAP inh 36.1, mIAP activ 0.639 and hIAP act 0.633.
`O=C(NCC(c1ccco1)N1CCc2ccccc21)C(=O)Nc1ccc(F)cc1F` (stereo not drawn) gave hIAP inh 9.8, mIAP inh 8.8, mIAP activ 0.912 and hIAP act 0.902.
O=C1CCC/C(=N/NC(=O)c2sc3ccccc3c2Cl)C1 was read as hIAP inh -177.2, mIAP inh -5.4, mIAP activ 1.05 and hIAP act 2.77*.
`CSc1ccc(CCNC(=O)c2cc(-c3ccccc3)c(N3CCOCC3)s2)cc1` gave hIAP inh -52.0, mIAP inh -136.9, mIAP activ 2.37* and hIAP act 1.52.
For Cc1ccn2c(Nc3ccccc3C)c(-c3ccccn3)nc2c1 the results were hIAP inh -22.4, bIAP activator 2.1*, mIAP inh 12.2, bIAP inh -112.2, mIAP activ 0.878 and hIAP act 1.22.
`C[C@@H]1NC(=O)c2cc([N+](=O)[O-])cc(I)c2OCC[C@@H](C(=O)NC(CC(=O)O)C(N)=O)NC(=O)[C@H](CC(N)=O)NC1=O` (stereo partly drawn) gave hIAP inh 1.2, bIAP activator 1.2, mIAP inh 44.7*, bIAP inh -21.8, mIAP activ 0.553 and hIAP act 0.988.
CCOC(=O)c1cccc(NC(=S)NCc2ccc(C)cc2)c1 was read as hIAP inh -17.1, bIAP activator 0.9, mIAP inh -143.2, bIAP inh 7.4, mIAP activ 2.43* and hIAP act 1.17.
Screening Cc1ccc(NC(=S)NC2CC3CCCC(C2)N3Cc2cccs2)cc1 (stereo not drawn) returned hIAP inh -34.4, bIAP activator 2*, mIAP inh -317.9, bIAP inh -95.3, mIAP activ 4.18* and hIAP act 1.34.
Screening C[C@@H]1CN([C@H](C)CO)C(=O)c2cc(NC(=O)Nc3ccc(F)cc3)ccc2O[C@H]1CN(C)C(=O)Nc1ccc(C(F)(F)F)cc1 returned hIAP inh -6.9, mIAP inh -103.4, mIAP activ 2.03* and hIAP act 1.07.
For O=C(NC(CC(=O)N1CCN(c2ccc([N+](=O)[O-])cc2)CC1)c1ccccc1)c1ccccc1Cl (stereo not drawn) the results were hIAP inh -3.7, bIAP activator 0.9, mIAP inh 16.8, bIAP inh 11.1, mIAP activ 0.832 and hIAP act 1.04.
